# Paper PMC7001660 (Molecular cell, 2019)
# Tested on: M2 anti-FLAG antibody
# Assay: Prot-MaP on-chip limit of detection
# Format: binding, mouse
# Details: for fluorescence signal relative to WT: quantified fluorescence medians across M2 concentrations, Fig. 2B
# How it was run: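 Run at 25°C: M2 at 1, 3.2, 10, 32, 100nM (45 min each), each followed by wash and 35nM Alexa555 anti-mouse secondary (37 min). Zero-primary secondary gives baseline. Per-variant cluster medians used; threshold 3σ above negative-set mean; LoD by inter/extrapolation.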
Sequence,fold lower LoD than WT (LoD of WT FLAG (DYKDDDDK) relative to variant),fluorescence signal relative to WT
DYKDEDLL [superFLAG],7.9 fold,much higher signal than WT
"DYKDDDDKGDYKDHD [2xFLAG, reference compound]",,much higher signal than WT
